{"source": "paper PMC10201403", "about": "(Bioorganic & medicinal chemistry, 2023)", "key": {"C. parvum [1]": {"test_system": "C. parvum", "test": "In vitro Cryptosporidium parvum-infected HCT-8 cell assay", "type": "cell-based", "details": "for potency in the Cp HCT-8 assay, in words: C. parvum in HCT-8 cells; for EC50: Cryptosporidium parvum, HCT-8, read-out: EC50 in the Cp HCT-8 assay; for LipE (pEC50 minus logP): Cp pEC50 and calculated logP"}, "C. parvum [2]": {"test_system": "C. parvum", "details": "acute and chronic mouse models; cited from earlier work"}, "C. parvum [3]": {"test_system": "C. parvum", "details": "dairy calf; cited from earlier work"}, "C. hominis": {"test_system": "C. hominis", "details": "gnotobiotic piglet; cited from earlier work"}, "[4]": {"molecular_target": "human potassium channel hERG (Homo sapiens, UniProt Q12809)", "sequence (Q12809 whole entry)": "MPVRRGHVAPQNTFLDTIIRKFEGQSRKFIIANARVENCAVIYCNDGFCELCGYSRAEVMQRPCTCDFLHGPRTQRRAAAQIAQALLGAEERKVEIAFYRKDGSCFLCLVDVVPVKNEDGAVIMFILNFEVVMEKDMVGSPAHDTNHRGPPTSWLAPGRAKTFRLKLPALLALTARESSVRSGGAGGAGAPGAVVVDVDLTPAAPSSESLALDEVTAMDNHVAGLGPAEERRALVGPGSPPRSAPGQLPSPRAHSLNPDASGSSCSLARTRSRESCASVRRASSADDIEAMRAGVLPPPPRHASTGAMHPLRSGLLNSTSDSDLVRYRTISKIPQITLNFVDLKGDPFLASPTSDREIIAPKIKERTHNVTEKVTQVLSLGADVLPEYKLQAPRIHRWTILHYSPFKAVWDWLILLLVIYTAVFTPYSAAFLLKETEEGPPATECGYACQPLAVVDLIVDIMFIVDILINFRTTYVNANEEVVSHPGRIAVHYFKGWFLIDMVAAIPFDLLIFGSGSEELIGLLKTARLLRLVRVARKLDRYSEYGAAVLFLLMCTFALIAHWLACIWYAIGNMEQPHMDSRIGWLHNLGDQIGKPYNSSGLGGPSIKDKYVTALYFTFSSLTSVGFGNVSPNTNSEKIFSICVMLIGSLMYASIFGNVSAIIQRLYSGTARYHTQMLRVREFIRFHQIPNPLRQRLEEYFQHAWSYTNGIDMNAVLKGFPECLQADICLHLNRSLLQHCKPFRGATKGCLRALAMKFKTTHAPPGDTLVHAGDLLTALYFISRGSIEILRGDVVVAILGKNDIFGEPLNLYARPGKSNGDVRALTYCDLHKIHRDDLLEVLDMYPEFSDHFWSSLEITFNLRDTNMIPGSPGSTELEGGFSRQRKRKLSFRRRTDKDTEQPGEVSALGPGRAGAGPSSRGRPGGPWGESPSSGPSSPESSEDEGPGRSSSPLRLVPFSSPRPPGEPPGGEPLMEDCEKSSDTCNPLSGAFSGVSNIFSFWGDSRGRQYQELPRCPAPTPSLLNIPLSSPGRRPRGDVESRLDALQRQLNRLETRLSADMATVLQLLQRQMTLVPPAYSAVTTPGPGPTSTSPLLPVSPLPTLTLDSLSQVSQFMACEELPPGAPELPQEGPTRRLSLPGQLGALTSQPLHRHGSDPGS", "test": "[3H]-dofetilide competitive binding assay", "details": "10 μM", "outline": "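Radioligand competition on the human hERG potassium channel: test compound competes with [³H]-dofetilide, and binding is reported as percent inhibition of [³H]-dofetilide binding. Run by an outside contract laboratory.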"}, "Cryptosporidium": {"test_system": "Cryptosporidium", "details": "cited from earlier work"}, "hERG channel": {"molecular_target": "hERG channel (Homo sapiens, UniProt Q12809)", "sequence (Q12809 whole entry)": "as above", "test": "hERG-CHO automated patch clamp electrophysiology assay", "type": "cell-based", "details": "10 μM"}}, "note": "Where “and” joins values, the source holds several entries; their conditions need not be identical. Equal entries are not always repeated. Entries after “also recorded” stand apart in the source; their conditions may differ. Structures can show the parent of a compound that is named as a salt. Where two headings read alike, the source gives them in different places.", "data": [{"smiles": "O=C(Cc1ccc(Cl)c(Cl)c1)N1CCN(c2ncc([N+](=O)[O-])s2)CC1", "note": "[Compound 13, 2-(3,4-dichlorophenyl)-1-(4-(5-nitrothiazol-2-yl)piperazin-1-yl)ethanone]", "values": [{"measurement": "potency in the Cp HCT-8 assay, in words", "setting": "C. parvum [1]", "result": "weakly potent"}]}, {"smiles": "O=C(Cc1ccc(Cl)c(Cl)c1)N1CCN(c2nc3ccccc3s2)CC1", "note": "[Compound 29b, 1-(4-(benzo[d]thiazol-2-yl)piperazin-1-yl)-2-(3,4-dichlorophenyl)ethanone]", "values": [{"measurement": "potency in the Cp HCT-8 assay, in words", "setting": "C. parvum [1]", "result": "did not yield better potency"}]}, {"smiles": "O=C(Nc1ccc(Cl)c(Cl)c1)N1CCN(c2ccc3nccn3n2)CC1", "note": "[Compound 18b, N-(3,4-dichlorophenyl)-4-(imidazo[1,2-b]pyridazin-6-yl)piperazine-1-carboxamide]", "values": [{"measurement": "potency in the Cp HCT-8 assay, in words", "setting": "C. parvum [1]", "result": "drastically reduced the potency"}]}, {"smiles": "O=C(Nc1ccc(Cl)c(Cl)c1)N1CCN(c2cn3ccnc3cn2)CC1", "note": "[Compound 20, N-(3,4-dichlorophenyl)-4-(imidazo[1,2-a]pyrazin-6-yl)piperazine-1-carboxamide]", "values": [{"measurement": "EC50", "setting": "C. parvum [1]", "result": "20 to 30", "unit": "µM"}]}, {"smiles": "O=C(Cc1ccc(Cl)c(Cl)c1)N1CCN(c2ccc3nccn3n2)CC1", "note": "[Compound 18a, 2-(3,4-dichlorophenyl)-1-(4-(imidazo[1,2-b]pyridazin-6-yl)piperazin-1-yl)ethanone]", "values": [{"measurement": "potency in the Cp HCT-8 assay, in words", "setting": "C. parvum [1]", "result": "drastically reduced the potency"}]}, {"smiles": "O=C(Nc1ccc(Cl)cc1)N1CCN(c2ccc3nncn3n2)CC1", "note": "[Compound 1]", "values": [{"measurement": "oral efficacy in vivo", "setting": "C. parvum [2]", "result": "oral efficacy"}, {"measurement": "oral efficacy in vivo", "setting": "C. parvum [3]", "result": "oral efficacy"}, {"measurement": "oral efficacy in vivo", "setting": "C. hominis", "result": "oral efficacy"}]}, {"smiles": "O=C(Cc1ccc(Cl)c(Cl)c1)N1CCN(c2nc3ccccc3o2)CC1", "note": "[Compound 29a, 1-(4-(benzo[d]oxazol-2-yl)piperazin-1-yl)-2-(3,4-dichlorophenyl)ethanone]", "values": [{"measurement": "potency in the Cp HCT-8 assay, in words", "setting": "C. parvum [1]", "result": "did not yield better potency"}]}, {"smiles": "O=C(Nc1ccc(Cl)c(Cl)c1)N1CCN(C2=Nn3cnnc3CC2)CC1", "note": "[Compound 17b, N-(3,4-dichlorophenyl)-4-(7,8-dihydro-[1,2,4]triazolo[4,3-b]pyridazin-6-yl)piperazine-1-carboxamide]", "values": [{"measurement": "fold potency reduction compared to urea 2b", "setting": "C. parvum [1]; ratio of Cp EC50 values", "result": "~ 20 fold"}]}, {"smiles": "O=C(Cc1ccc(Cl)c(Cl)c1)N1CCN(c2ccccc2)CC1", "note": "[Compound 6a, 2-(3,4-dichlorophenyl)-1-(4-phenylpiperazin-1-yl)ethanone]", "values": [{"measurement": "effect in the hERG binding assay, in words", "setting": "[4]", "result": "does not exhibit significant effect"}]}, {"smiles": "Nc1nc2nc(N3CCN(C(=O)Cc4ccc(Cl)c(Cl)c4)CC3)ccc2s1", "note": "[Compound 31b, 1-(4-(2-aminothiazolo[4,5-b]pyridin-5-yl)piperazin-1-yl)-2-(3,4-dichlorophenyl)ethanone]", "values": [{"measurement": "potency in the Cp HCT-8 assay, in words", "setting": "C. parvum [1]", "result": "low micromolar range; also recorded: modestly potent"}, {"measurement": "fold more potent than methyl analog 31a", "setting": "C. parvum [1]; ratio of Cp EC50 values", "result": 5, "unit": "fold"}]}, {"smiles": "O=C(Cc1ccc(Cl)c(Cl)c1)N1CCNCC1", "note": "[Compound 4, 2-(3,4-dichlorophenyl)-1-(piperazin-1-yl)ethanone hydrochloride]", "values": [{"measurement": "EC50", "setting": "C. parvum [1]", "result": "≥ 20", "unit": "µM"}]}, {"smiles": "O=C(Nc1ccc(Cl)c(Cl)c1)N1CCN(c2nc3ccccc3[nH]2)CC1", "note": "[Compound 28, 4-(1H-benzo[d]imidazol-2-yl)-N-(3,4-dichlorophenyl)piperazine-1-carboxamide]", "values": [{"measurement": "potency in the Cp HCT-8 assay, in words", "setting": "C. parvum [1]", "result": "did not yield better potency"}]}, {"smiles": "CC(C)(C)OC(=O)N1CCN(C(=O)Cc2ccc(Cl)c(Cl)c2)CC1", "note": "[Compound 5, tert-Butyl 4-(2-(3,4-dichlorophenyl)acetyl)piperazine-1-carboxylate]", "values": [{"measurement": "EC50", "setting": "C. parvum [1]", "result": "≥ 20", "unit": "µM"}]}, {"smiles": "O=C(Cc1ccc(Cl)c(Cl)c1)N1CCN(c2ccc3nncn3n2)CC1", "note": "[Compound 2a, 1-(4-([1,2,4]triazolo[4,3-b]pyridazin-6-yl)piperazin-1-yl)-2-(3,4-dichlorophenyl)ethanone]", "values": [{"measurement": "LipE (pEC50 minus logP)", "setting": "C. parvum [1]", "result": 3.3}, {"measurement": "efficacy in vivo", "setting": "Cryptosporidium", "result": "efficacious in vivo"}]}, {"smiles": "O=C(Cc1ccc(Cl)c(Cl)c1)N1CCN(C2=Nn3cnnc3CC2)CC1", "note": "[Compound 17a, 2-(3,4-dichlorophenyl)-1-(4-(7,8-dihydro-[1,2,4]triazolo[4,3-b]pyridazin-6-yl)piperazin-1-yl)ethanone]", "values": [{"measurement": "LipE (pEC50 minus logP)", "setting": "C. parvum [1]", "result": 4.13}, {"measurement": "fold less potent than 2a (SLU-2633)", "setting": "C. parvum [1]; ratio of Cp EC50 values", "result": "7 fold and ~ 7 fold"}, {"measurement": "reduction of inhibition in hERG patch-clamp assay relative to 2a (SLU-2633)", "setting": "hERG channel", "result": "about two-fold"}]}, {"smiles": "O=C(Cc1ccc(Cl)c(Cl)c1)N1CCN(c2ccc3nonc3c2)CC1", "note": "[Compound 24, 1-(4-(benzo[c][1,2,5]oxadiazol-5-yl)piperazin-1-yl)-2-(3,4-dichlorophenyl)ethanone]", "values": [{"measurement": "EC50", "setting": "C. parvum [1]", "result": "20 to 30", "unit": "µM"}]}, {"smiles": "O=C(Cc1ccc(Cl)c(Cl)c1)N1CCN(c2ccn3nccc3n2)CC1", "note": "[Compound 19, 2-(3,4-dichlorophenyl)-1-(4-(pyrazolo[1,5-a]pyrimidin-5-yl)piperazin-1-yl)ethanone]", "values": [{"measurement": "EC50", "setting": "C. parvum [1]", "result": "20 to 30", "unit": "µM"}]}]}
